Data as given in ChEMBL document CHEMBL3813637, “Synthesis and Antiproliferative and Metabolic Evaluations of Novel Securinine Derivatives” (ACS Med Chem Lett, 2016).

Tests used:
[1] = Antiproliferative activity against human HCT116 cells assessed as reduction in cell viability at 20 uM after 72 hrs by ATPlite assay; assay type: functional; conditions: HCT-116, 72 h, read-out: GI
In short: (§1)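 HCT-116 human colon cancer cells exposed to compound for 72 h at 20, 10 or 1 μM. Growth inhibition is expressed as percentage relative to nontreated cells.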

A-375 = assay: Antiproliferative activity against human A375 cells assessed as reduction in cell viability after 72 hrs by ATPlite assay; assay type: functional, cell-based; conditions: A-375, 72 h
In short: (§2)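 IC50 determined in human cancer cell lines (HCT-116, A-375 melanoma, HL-60, A-549). Camptothecin and etoposide served as reference compounds.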

[2] = Antiproliferative activity against human HCT116 cells assessed as reduction in cell viability at 10 uM after 72 hrs by ATPlite assay; assay type: functional; conditions: HCT-116, 72 h, read-out: GI; in short: as §1
[3] = Antiproliferative activity against human HCT116 cells assessed as reduction in cell viability after 72 hrs by ATPlite assay; assay type: functional, cell-based; conditions: HCT-116, 72 h; in short: as §2
[4] = Antiproliferative activity against human HL60 cells assessed as reduction in cell viability after 72 hrs by ATPlite assay; assay type: functional, cell-based; conditions: HL-60, 72 h; in short: as §2
A549 = assay: Antiproliferative activity against human A549 cells assessed as reduction in cell viability after 72 hrs by ATPlite assay; assay type: functional, cell-based; conditions: A549, 72 h
In short: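 IC50 values were determined on a panel of four human cancer lines (HCT-116, A-549, HL-60, A-375), with camptothecin and etoposide as reference compounds.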

[5] = Antiproliferative activity against human HCT116 cells assessed as reduction in cell viability at 1 uM after 72 hrs by ATPlite assay; assay type: functional; conditions: HCT-116, 72 h, read-out: GI; in short: as §1

Row | Compound | inhibition of growth at 20 µM [1] [%] | IC50 (A-375) [nM] | inhibition of growth at 10 µM [2] [%] | IC50 [3] [nM] | IC50 [4] [nM] | IC50 (A549) [nM] | inhibition of growth at 1 µM [5] [%]
1 | CC(C)(C)OC(=O)NCC#CC1=C[C@@H]2C[C@@]3(OC(=O)C=C13)[C@H]1CCCCN21 | 100 | 360 | 100 | 1660 | 5000 | 2640 | 79.3
2 | CC(C)(C)OC(=O)NC1CCC(C#CC2=C[C@@H]3C[C@@]4(OC(=O)C=C24)[C@H]2CCCCN32)CC1 (stereo partly specified) | 100 | – | 100 | – | – | – | 93.4
3 | O=C1C=C2C(C#Cc3ccc(F)cc3)=C[C@@H]3C[C@@]2(O1)[C@H]1CCCCN31 | 100 | 2820 | 99.9 | 2470 | > 10000 | 3990 | 87.3
4 | O=Cc1ccc(C2=C[C@@H]3C[C@@]4(OC(=O)C=C24)[C@H]2CCCCN32)cc1 | 34.6 | – | 9.5 | – | – | – | -0.7
5 | Cc1ccc(C#CC2=C[C@@H]3C[C@@]4(OC(=O)C=C24)[C@H]2CCCCN32)cc1 | 100 | 1750 | 100 | – | > 10000 | > 10000 | 64
6 | O=C1C=C2C(C#CCCCO)=C[C@@H]3C[C@@]2(O1)[C@H]1CCCCN31 | 96.9 | – | 64.3 | – | – | – | 5.9
7 | Cc1cccc(C2=C[C@@H]3C[C@@]4(OC(=O)C=C24)[C@H]2CCCCN32)c1 | 33.8 | – | 15.6 | – | – | – | 5.7
8 | O=C1C=C2C(c3ccco3)=C[C@@H]3C[C@@]2(O1)[C@H]1CCCCN31 | 45.5 | – | 23.8 | – | – | – | 6
9 | O=C1C=C2C(I)=C[C@@H]3C[C@@]2(O1)[C@H]1CCCCN31 | 100 | – | 100 | – | – | – | 80.9
10 | O=C1C=C2C(C#CC3CC3)=C[C@@H]3C[C@@]2(O1)[C@H]1CCCCN31 | 93.9 | – | 94.8 | – | – | – | 5.9
11 | COC(=O)c1ccc(C2=C[C@@H]3C[C@@]4(OC(=O)C=C24)[C@H]2CCCCN32)cc1 | 23.9 | – | 10.5 | – | – | – | -3.6
12 | O=C1C=C2C(c3ccc(C(F)(F)F)cc3)=C[C@@H]3C[C@@]2(O1)[C@H]1CCCCN31 | 80.4 | – | 47.9 | – | – | – | -1.5
13 | CC(C)(O)C#CC1=C[C@@H]2C[C@@]3(OC(=O)C=C13)[C@H]1CCCCN21 | 97.7 | – | 91.6 | – | – | – | 10.3
14 | C[Si](C)(C)C#CC1=C[C@@H]2C[C@@]3(OC(=O)C=C13)[C@H]1CCCCN21 | 99.3 | – | 99 | – | – | – | 10.1
15 | CC(C)(C)OC(=O)NCCCC#CC1=C[C@@H]2C[C@@]3(OC(=O)C=C13)[C@H]1CCCCN21 | 99.9 | – | 98.8 | – | – | – | 60.1
16 | O=C1C=C2C(C#CCO)=C[C@@H]3C[C@@]2(O1)[C@H]1CCCCN31 | 98.9 | – | 94.9 | – | – | – | 5
17 | CCCCCC#CC1=C[C@@H]2C[C@@]3(OC(=O)C=C13)[C@H]1CCCCN21 | 97.5 | – | 96.6 | – | – | – | 10.2

Row | Compound | inhibition of growth at 20 µM [1] [%] | IC50 (A-375) [nM] | inhibition of growth at 10 µM [2] [%] | IC50 [3] [nM] | IC50 [4] [nM] | IC50 (A549) [nM] | inhibition of growth at 1 µM [5] [%]
18 | O=C1C=C2C(c3ccccc3)=C[C@@H]3C[C@@]2(O1)[C@H]1CCCCN31 | 24.1 | – | 9.2 | – | – | – | -3.8
19 | O=C1C=C2C(c3ccc(Br)cc3)=C[C@@H]3C[C@@]2(O1)[C@H]1CCCCN31 | 60.1 | – | 23 | – | – | – | -5.2
20 | CC(C)(C)c1ccc(C2=C[C@@H]3C[C@@]4(OC(=O)C=C24)[C@H]2CCCCN32)cc1 | 30.6 | – | 9.7 | – | – | – | 0.9
21 | Cc1ccc(C2=C[C@@H]3C[C@@]4(OC(=O)C=C24)[C@H]2CCCCN32)cc1 | 30 | – | 11.7 | – | – | – | 0.3
22 | O=C1C=C2C(C#Cc3cccnc3)=C[C@@H]3C[C@@]2(O1)[C@H]1CCCCN31 | 100 | 950 | 100 | – | > 10000 | 4400 | 96.4
23 | CC(C)(C)C#CC1=C[C@@H]2C[C@@]3(OC(=O)C=C13)[C@H]1CCCCN21 | 100 | – | 98.8 | – | – | – | 25.2
24 | CCN(CC)c1ccc(C#CC2=C[C@@H]3C[C@@]4(OC(=O)C=C24)[C@H]2CCCCN32)cc1 | 100 | – | 100 | – | – | – | 98.2
25 | O=C1C=C2C(C#Cc3ccccc3C(F)(F)F)=C[C@@H]3C[C@@]2(O1)[C@H]1CCCCN31 | 100 | – | 99.9 | – | – | – | 55.8
26 | O=C1C=C2C(C#CC3CCCCC3)=C[C@@H]3C[C@@]2(O1)[C@H]1CCCCN31 | 100 | – | 99.8 | – | – | – | 49.3
27 | O=C1C=C2C(C#Cc3ccc(N4CCCCC4)cc3)=C[C@@H]3C[C@@]2(O1)[C@H]1CCCCN31 | 100 | – | 100 | – | – | – | 98
28 | O=C1C=C2C(C#CC3C=CCCC3)=C[C@@H]3C[C@@]2(O1)[C@H]1CCCCN31 (stereo partly specified) | 97.3 | – | 98.1 | – | – | – | 3.3
29 | CCCCC#CC1=C[C@@H]2C[C@@]3(OC(=O)C=C13)[C@H]1CCCCN21 | 99.5 | – | 98.1 | – | – | – | 7.6
30 | O=C1C=C2C(c3ccc(-c4ccccc4)cc3)=C[C@@H]3C[C@@]2(O1)[C@H]1CCCCN31 | 82.8 | – | 52.6 | – | – | – | 5.4
31 | O=C1C=C2C(c3ccc(F)cc3)=C[C@@H]3C[C@@]2(O1)[C@H]1CCCCN31 | 24 | – | 9.9 | – | – | – | 2.1
32 | CC[C@@]1(O)C(=O)OCc2c1cc1n(c2=O)Cc2cc3ccccc3nc2-1 [CAMPTOTHECIN] | – | 13 | – | 3 | 35 | 9 | –
33 | COc1cccc2c1C(=O)c1c(O)c3c(c(O)c1C2=O)C[C@@](O)(C(=O)CO)C[C@@H]3O[C@H]1C[C@H](N)[C@H](O)[C@H](C)O1 [DOXORUBICIN] | 95.6 | – | 94.3 | – | – | – | 99.6
34 | COc1cc([C@@H]2c3cc4c(cc3[C@@H](O[C@@H]3O[C@@H]5CO[C@@H](C)O[C@H]5[C@H](O)[C@H]3O)[C@H]3COC(=O)[C@H]23)OCO4)cc(OC)c1O [ETOPOSIDE] | – | – | – | > 10000 | 860 | – | –
